Screens from PubChem.
The list is not random: actives were taken first. Their share in the collection is about 2.2%.
NR2F2 inh – NR2F2 (human) inhibition, primary screen; AID 686940; inhibition, % at 8.6 µM; 370,000 tested, 0.7% active; HEK293T NGFI-A luciferase reporter, luminescence;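 active means inhibition above a per-plate cutoff, mean inhibition of test wells between control levels plus 3 SD, cut at about 38% in these data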;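 further: cells cotransfected with COUP-TFII expression vector driving the NGFI-A reporter; 0% = median of COUP-TF2 test wells and 100% = reporter-only cells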
Target sequence (P24468 whole entry, looked up): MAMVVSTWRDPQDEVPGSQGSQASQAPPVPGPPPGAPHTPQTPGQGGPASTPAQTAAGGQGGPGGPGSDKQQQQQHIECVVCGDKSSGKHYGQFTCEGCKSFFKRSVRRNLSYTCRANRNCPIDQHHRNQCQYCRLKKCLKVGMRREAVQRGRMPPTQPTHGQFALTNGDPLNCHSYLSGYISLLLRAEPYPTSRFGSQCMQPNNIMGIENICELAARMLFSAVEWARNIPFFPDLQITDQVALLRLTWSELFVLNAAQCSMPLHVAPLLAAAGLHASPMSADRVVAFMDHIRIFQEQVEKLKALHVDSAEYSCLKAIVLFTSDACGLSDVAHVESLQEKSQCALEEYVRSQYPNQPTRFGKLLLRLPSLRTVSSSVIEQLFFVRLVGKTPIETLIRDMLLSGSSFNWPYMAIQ
NR2E3 ag-1 – agonists of human NR2E3 nuclear receptor; Q9Y5X4; CHO-S Gal4-NCOR/VP16-NR2E3 two-hybrid, luciferase; inhibition of corepressor binding, % at 3.98 µM; 360,000 tested, 0.35% active;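 active means inhibition above the mean of all tested compounds plus 3 SD, cut at about 70% in these data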;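 further: 0% = DMSO with NR2E3 transfected cells and 100% = cells lacking NR2E3 construct; higher means lower luciferase signal from less NR2E3 corepressor binding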
GalR3 antagonist – human GalR3 antagonism. O60755. HEK293 GalR3-CNG cAMP membrane potential fluorescence; galR3 body fused to GalR1 C-terminus. inhibition, % at 3 µM. 360,000 tested, 0.44% active. AID 651719;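 active means inhibition above the screen-wide average plus 3 SD, cut at about 13% in these data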;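 further: forskolin and galanin both at EC90 stimulate the cells; cAMP rise reported by CNG channel membrane potential dye signal; 0% = forskolin plus galanin with DMSO and 100% = forskolin alone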
Target sequence (O60755 1-299 limits assumed): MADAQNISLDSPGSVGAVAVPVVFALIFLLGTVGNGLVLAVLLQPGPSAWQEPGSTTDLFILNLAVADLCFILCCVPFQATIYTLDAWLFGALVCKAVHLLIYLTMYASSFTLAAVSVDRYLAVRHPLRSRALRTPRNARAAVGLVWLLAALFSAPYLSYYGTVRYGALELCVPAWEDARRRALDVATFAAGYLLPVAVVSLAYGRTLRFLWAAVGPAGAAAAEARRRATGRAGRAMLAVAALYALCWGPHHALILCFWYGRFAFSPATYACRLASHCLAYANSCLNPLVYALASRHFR
NR2E3 ag-2 – agonists of human nuclear receptor NR2E3 | GST-NR2E3/biotin-RetCOR TR-FRET, 1536-well | AID 2300 | inhibition of corepressor binding, % at 4.78 µM | 320,000 tested, 0.12% active | Q9Y5X4;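 active means percent inhibition above the cutoff of mean plus 3 SD of all tested compounds, set per screening campaign, cut at about 20% in these data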;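 further: 0% = DMSO wells and 100% = biotin wells as full block of FRET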
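Material: NR2E3–RetCOR corepressor complex / Incubation: Compound–protein incubation for 5 h at 4 °C / Dosing: compound at 4.8 µM, single dose / Detection: time-resolved FRET / Benchmarks: high control biotin, low control 0.6% DMSO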
SMARCA2 act – increases SMARCA2 function in MMTV reporter cells; 370,000 tested, 1% active; activation, % at 9.1 µM; MG213 cells, MMTV-luciferase reporter, dexamethasone, overnight; in the data active means activation above about 7.8%;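 further: 0% = vehicle wells and 100% = reference activator wells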
GalR3 conf – GalR3 (human) antagonism, confirmation | 1,600 tested, 59% active | HEK293 GalR3 CNG cAMP biosensor, membrane potential fluorescence; galR3 fused to GalR1 carboxy tail; challenged with forskolin and galanin at EC90 | shares compounds with GalR3 antagonist | inhibition, % at 3 µM;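 active means inhibition above the primary screen's cutoff, the mean inhibition of all screened compounds plus 3 SD, cut at about 13% in these data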;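 further: 0% = forskolin plus galanin and 100% = forskolin alone with DMSO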
HEK-CNG parental – acts as nonspecific agonist in parental HEK-CNG cells; shares compounds with GalR3 antagonist; HEK293-CNG parental cells, cAMP membrane potential fluorescence; normalised: DMSO wells 0%, forskolin wells 100%; activation, % at 3 µM; 1,600 tested, 10% active; AID 652268; in the data active means activation above about 1.3%
* hit, by the source's call; . = no result given.

SMILES	NR2F2 inh	NR2E3 ag-1	GalR3 antagonist	NR2E3 ag-2	SMARCA2 act	GalR3 conf	HEK-CNG parental
CC(C)n1nnnc1C1(C)CN(S(C)(=O)=O)CC(=O)N1Cc1cccc(C(F)(F)F)c1 (centres undefined)	15.3	.	.	.	-2.0	.	.
Cc1ccc(NC(=S)N(CCCN2CCCC2)Cc2cccn2Cc2ccc(Cl)cc2)cc1C	-6.4	21.2	-2.6	-2.4	5.9	.	.
C=CCN1C(=O)[C@@H](CC(=O)N2CCN(C(=O)C3CC3)CC2)[C@]2(C(=O)OCC)CCCCC/C=C/12	1.5	.	.	.	-5.5	.	.
O=c1c2ccccc2oc2cc(Br)ccc12	-11.3	-1.8	-5.9	.	0.3	.	.
CN1C(=O)C(CC(=O)Nc2ccc(F)cc2)N(Cc2cccs2)C1=S (centres undefined)	-12.1	14.1	15.5*	0.0	0.2	3.9	-0.6
C/C(=N\NC(=O)c1sccc1C)c1cccnc1	-29.5	-152.0	-3.2	.	5.0	.	.
Cc1ccc(NC(=O)CN(C)C(=O)CCCN2C(=O)c3ccccc3C2=O)cc1	-7.9	0.6	14.3*	-4.4	-1.5	9.9	0.0
Cc1ccc(-c2nc(CSCC(=O)N3CCCC3)c(C)o2)cc1	-0.1	-3.0	-4.4	-2.6	-2.0	.	.
C=CCn1c(C)cc(C(=O)COC(=O)c2ccc(N)c([N+](=O)[O-])c2)c1C	-40.4	-128.8	-1.1	1.5	3.9	.	.
COc1cc2c(cc1OC)-c1cc(NC3CCCCCC3)nc(=O)n1CC2	-27.3	14.3	52.1*	0.1	7.5	58.1*	1.1
O=Cc1cn(CC(=O)N2CCCCCC2)c2ccccc12	-10.4	-3.6	18.5*	3.7	-3.4	6.3	0.0
COc1ccc(CNC(=O)[C@@H](C)NC(=O)[C@@H]2Cc3ccccc3CN2)cc1	-5.7	-24.1	19.5*	1.4	0.1	-2.1	0.3
COc1ccc(CN2C(=O)CSCCC2(C)c2nnnn2-c2c(C)cccc2C)cc1 (centres undefined)	-10.1	.	.	.	-1.9	.	.
COc1ccc(-c2cnc3c(NC(C)=O)cc(-c4ccccc4OC)cn23)cc1OC	-25.1	-21.3	13.2*	.	-0.6	18.3*	0.4
CCN(CC)C(=O)CC[C@H]1CC[C@]2(CCCN(Cc3nccs3)C2)O1	-2.2	.	.	.	-4.9	.	.
COc1cc2c(cc1OC)-c1cc(Nc3ccccc3)nc(=O)n1CC2	-21.6	0.8	44.1*	-4.6	4.4	57.3*	0.6
CC(=NNC(=S)N1CCCCC1)c1cccc(C)n1	3.1	38.9	-6.3	.	-3.1	.	.
Cc1cc(Nc2ccc(Cl)cc2)nc(NCc2ccccc2)n1	20.5	-0.4	-5.9	2.3	-5.9	.	.
COc1ccc(-c2cc(-c3n[nH]c(=S)n3-c3ccccc3OC)[nH]n2)cc1	6.1	-0.4	22.1*	1.4	3.0	16.9*	0.3
CCOC(=O)C1=NOC(C(=O)NC2CCCC2)(C(=O)c2ccc(OC)cc2)C1 (centres undefined)	-16.9	.	.	.	-4.7	.	.
CC(=O)N1CCN(c2ccc(NC(=S)NC(=O)COc3ccc(C(C)(C)C)cc3)cc2)CC1	11.4	-11.9	29.8*	2.0	2.9	95.2*	-0.6
COc1ccc(Nc2cc3n(c(=O)n2)CCc2cc(OC)c(OC)cc2-3)c(C)c1	-55.3	-34.5	39.5*	-0.8	5.2	71.9*	0.4
Brc1ccc(OCCCN2CCOCC2)cc1	-3.6	-28.9	16.4*	3.1	3.6	-0.2	0.4
COc1cc(/C=C/C(=O)NC(=O)c2ccccc2O)ccc1O	-16.6	-74.0	0.8	1.3	3.9	.	.
COCCCNC(=O)C(=O)Nc1ccc2c(c1)N(S(=O)(=O)c1cccs1)CCC2	-45.7	-2.9	15.5*	1.8	-3.3	5.7	2.1*
SMILES	NR2F2 inh	NR2E3 ag-1	GalR3 antagonist	NR2E3 ag-2	SMARCA2 act	GalR3 conf	HEK-CNG parental
CCOc1ccc(NC(=S)NC(=O)c2c(Cl)cnn2CC)c([N+](=O)[O-])c1	2.9	-28.0	13.5*	0.1	-2.6	8.8	-0.4
CC1CCCCN1S(=O)(=O)c1ccc(S(=O)(=O)N(Cc2ccccc2)Cc2ccco2)cc1 (centres undefined)	0.2	-1.1	12.8*	-2.7	-3.0	11.0	-0.8
CC(C)c1ccc(/C=C/C(=O)NC(=S)Nc2ccc(CN3CCOCC3)cc2)cc1	-17.8	-46.7	46.3*	5.9	1.4	75.2*	22.0*
COc1ccc(N2CCN(C(=O)c3ccc(NS(=O)(=O)c4cccc(F)c4)cc3)CC2)cc1	10.9	18.5	-6.7	-1.6	0.6	.	.
CCOC(=O)c1c(NC(=O)CN(CC)CC)sc2c1CCN(C(=O)OCC)C2	11.7	-21.2	-12.4	1.3	-3.0	.	.
CC(C)[C@H]1/C(=C/C2CC2)N2C(=O)C[C@H](c3ccccc3)N=C2N1C	-11.2	.	.	.	.	.	.
COc1ccc(-n2c(SCC(=O)Nc3ccccc3-c3ccccc3)nnc2-c2ccco2)cc1	7.4	.	.	.	-6.2	.	.
CCCOc1nc2ccccc2cc1/C=C/C(=O)O	9.8	-11.6	14.2*	0.4	-3.0	6.0	0.6
O=S(=O)(Nc1nc2ccccc2nc1NCC1CCCO1)c1cc(Cl)ccc1Cl (centres undefined)	-0.6	-13.8	15.2*	0.7	-5.4	1.4	-0.2
O=C1c2cccc3c([N+](=O)[O-])ccc(c23)C(=O)N1O	15.1	7.5	5.9	0.9	6.5	.	.
COc1cc(/C=N/O)ccc1OCc1ccc(C(=O)O)cc1	-32.9	-167.3	-4.8	-1.2	5.3	.	.
COc1ccc(Nc2cc3n(c(=O)n2)CCc2cc(OC)c(OC)cc2-3)cc1	-10.4	-56.2	21.1*	4.5	6.9	58.6*	0.2
CCOCCCNS(=O)(=O)c1ccc(NC(=O)c2ccccc2)cc1	12.6	-8.5	64.6*	4.5	-5.6	4.0	0.0
CCOC(=O)CC(N)c1ccc(OC)cc1 (centres undefined)	12.2	13.5	13.9*	-0.5	-2.5	12.7*	-0.2
Cc1ccc(/C=C2\SC(=S)N(CC(=O)Nc3cccnc3)C2=O)cc1	3.0	-9.3	-3.3	-3.4	-0.1	.	.
CCOc1cc(/C=C2\CCC/C(=C\c3cc(Cl)c(O)c(OCC)c3)C2=O)cc(Cl)c1O	8.9	16.4	24.1*	0.4	0.9	53.5*	-0.1
CC(=O)Nc1cccc(C(=O)/C=C/c2ccc(Br)cc2)c1	4.5	-5.1	15.1*	-2.8	1.8	30.2*	-0.4
COc1ccc(C(=O)CC(=O)c2ccc(OC)cc2)cc1	-8.9	-69.0	-6.5	0.3	-1.4	.	.
